Measured values taken from ChEMBL document CHEMBL1138220, “Synthesis and characterization of a novel liver-targeted prodrug of cytosine-1-beta-D-arabinofuranoside monophosphate for the treatment of hepatocellular carcinoma” (J Med Chem, 2006).
In brackets after ≈: the same amount, converted by molar mass.

Columns and labels:
[1] = Stability in phosphate buffer at pH 7.4 at 37 degC at 100 uM after 24 hrs; type: physicochemical; settings: for remaining at 24 h, 100 µM: phosphate buffer, pH 7.4, read-out: Stability
How it was run: (§1)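 Prodrug at 100 µM in 10 mM phosphate buffer pH 7.4, held at 37 °C. Intact prodrug was quantified by C18 HPLC at 270 nm and expressed as % remaining at 24 h or 72 h.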

[2] = Stability in phosphate buffer at pH 7.4 at 37 degC at 100 uM after 72 hrs; type: physicochemical; settings: for remaining at 72 h, 100 µM: phosphate buffer, pH 7.4, read-out: Stability; how it was run: as §1
[3] = Aqueous solubility in citrate buffer at pH 4; type: physicochemical
How it was run: (§2)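 Each prodrug was dissolved at 10 mg/mL (pyridyl prodrugs at 200 mg/mL) in 100 mM citrate buffer pH 4.0 or 100 mM phosphate pH 7.4. Samples were sonicated 20 min, held ~10 min at room temperature, filtered through 0.45 µm, diluted 1:100 or 1:10000 in DMSO, then quantified by C18 HPLC (acetonitrile gradient, 40 °C, 270 nm).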

[4] = Aqueous solubility in phosphate buffer at pH 7.4; type: physicochemical; how it was run: as §2
Liver [5] = assay: Distribution of araCTP in Swiss Webster mouse liver at 100 mg/kg, ip measured as AUC (0-4h); type: ADME, organism-based; parameters: time < 5 hr, dose 100 mg/kg, route intraperitoneal; settings: in vivo, 5 h
How it was run: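 Nonfasted male Swiss Webster mice were dosed i.p. at a molar equivalent of 100 mg/kg araC. Livers were taken at set times up to 4 h, snap-frozen, homogenized in 3 volumes of 10% PCA, centrifuged and neutralized with KOH/KHCO₃. AraCTP was measured and reported as AUC 0-4 h (nmol·h/g).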

Bone marrow = assay: Distribution of araCTP in Swiss Webster mouse bone marrow at 100 mg/kg, ip measured as AUC (0-4h); type: ADME, organism-based; parameters: time < 5 hr, dose 100 mg/kg, route intraperitoneal; settings: in vivo, 5 h
How it was run: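 Male Swiss Webster mice were given i.p. prodrug at a molar equivalent of 100 mg/kg araC. Bone marrow cell pellets collected up to 4 h were extracted with 12 volumes of 3% PCA, centrifuged 10 min and neutralized to pH 7-8 with KOH/KHCO₃. AraCTP was expressed as AUC 0-4 h; the lower limit of quantitation was 3 nmol·h/g.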

Liver [6] = assay: Ratio of AUC for araCTP level in liver to plasma of Swiss Webster mouse; type: functional
Liver [7] = assay: Ratio of AUC for araCTP level in liver to bone marrow of Swiss Webster mouse; type: functional
[8] = citrate buffer, read-out: Solubility
[9] = phosphate buffer, read-out: Solubility

remaining at 24 h, 100 µM [1] [%] | remaining at 72 h, 100 µM [2] [%] | solubility [3, 8] [µg/mL] | solubility [4, 9] [µg/mL] | AUC (Liver [5]) [nmol·h/g] | AUC (Bone marrow) [nmol/g] | Stability ([1]; buffer, pH 7.4, 24 h, 100 µM, 24 h) [%] | Stability ([2]; buffer, pH 7.4, 72 h, 100 µM, 72 h) [%] | solubility ([3]; buffer) [µg/mL] | solubility ([4]; buffer) [µg/mL] | Compound | Ratio AUC (Liver [6]) | Ratio AUC (Liver [7])
60 | 23 | 10300 (≈ 20.7 mM) | 7200 (≈ 14.5 mM) | – | – | – | – | – | – | COC(=O)c1cccc([C@H]2CCOP(=O)(OC[C@H]3O[C@@H](n4ccc(N)nc4=O)[C@@H](O)[C@@H]3O)O2)c1 (some centres not stated) | – | –
> 99 | > 95 | 23900 (≈ 54.3 mM) | 7100 (≈ 16.1 mM) | 148.8 | < 12 | – | – | – | – | Nc1ccn([C@@H]2O[C@H](COP3(=O)OCC[C@@H](c4ccncc4)O3)[C@@H](O)[C@@H]2O)c(=O)n1 (some centres not stated) | 19.6 | >12
63 | 21 | 3700 (≈ 7.81 mM) | 1700 (≈ 3.59 mM) | – | – | – | – | – | – | Nc1ccn([C@@H]2O[C@H](COP3(=O)OCC[C@H](c4cccc(Cl)c4)O3)[C@@H](O)[C@@H]2O)c(=O)n1 (some centres not stated) | – | –
– | – | – | – | < 19.2 | 46 | – | – | – | – | Nc1ccn([C@@H]2O[C@H](CO)[C@@H](O)[C@@H]2O)c(=O)n1 [CYTARABINE] | <0.16 | <0.42
– | – | – | – | – | – | 92 | 90 | > 200000 | > 200000 | Nc1ccn([C@@H]2O[C@H](COP3(=O)OCC[C@H](c4ccncc4)O3)[C@@H](O)[C@@H]2O)c(=O)n1 (stereo in doubt; 10i) | – | –
9 | 4 | – | – | – | – | – | – | – | – | Nc1ccn([C@@H]2O[C@H](COP3(=O)OCC[C@H](c4ccc(Br)cc4)O3)[C@@H](O)[C@@H]2O)c(=O)n1 (some centres not stated) | – | –
84 | 61 | 7400 (≈ 14.9 mM) | 5700 (≈ 11.5 mM) | – | – | – | – | – | – | COC(=O)c1ccc([C@H]2CCOP(=O)(OC[C@H]3O[C@@H](n4ccc(N)nc4=O)[C@@H](O)[C@@H]3O)O2)cc1 (some centres not stated) | – | –
5 | 4 | – | – | – | – | – | – | – | – | Nc1ccn([C@@H]2O[C@H](COP3(=O)OCC[C@H](c4ccc(Cl)cc4)O3)[C@@H](O)[C@@H]2O)c(=O)n1 (some centres not stated) | – | –
> 99 | > 97 | – | – | 68 | < 12 | – | – | 37900 (≈ 86.1 mM) | 16700 (≈ 37.9 mM) | Nc1ccn([C@@H]2O[C@H](COP3(=O)OCC[C@H](c4ccncc4)O3)[C@@H](O)[C@@H]2O)c(=O)n1 (stereo in doubt; 19R) | 19.4 | >7
99 | 83 | 172000 (≈ 391 mM) | 176000 (≈ 400 mM) | – | – | – | – | – | – | Nc1ccn([C@@H]2O[C@H](COP3(=O)OCC[C@H](c4cccnc4)O3)[C@@H](O)[C@@H]2O)c(=O)n1 (some centres not stated) | – | –
74 | 52 | 6700 (≈ 13.6 mM) | 3200 (≈ 6.51 mM) | – | – | – | – | – | – | Nc1ccn([C@@H]2O[C@H](COP3(=O)OCC[C@H](c4ccc(F)c(Cl)c4)O3)[C@@H](O)[C@@H]2O)c(=O)n1 (some centres not stated) | – | –
82 | 76 | 1100 (≈ 2.16 mM) | 500 (≈ 0.984 mM) | – | – | – | – | – | – | Nc1ccn([C@@H]2O[C@H](COP3(=O)OCC[C@H](c4cc(Cl)cc(Cl)c4)O3)[C@@H](O)[C@@H]2O)c(=O)n1 (some centres not stated) | – | –
